Source: ChEMBL document CHEMBL4387722

Tests used:
[1] = biological target: T1, Tyrosine-protein phosphatase non-receptor type 1 (Homo sapiens, UniProt P18031); experiment: Inhibition of human PTPN1 expressed in Escherichia coli Rosetta 2 (DE3) using pNPP as substrate after 45 mins by spectrophotometric method
T1 sequence (P18031 whole entry): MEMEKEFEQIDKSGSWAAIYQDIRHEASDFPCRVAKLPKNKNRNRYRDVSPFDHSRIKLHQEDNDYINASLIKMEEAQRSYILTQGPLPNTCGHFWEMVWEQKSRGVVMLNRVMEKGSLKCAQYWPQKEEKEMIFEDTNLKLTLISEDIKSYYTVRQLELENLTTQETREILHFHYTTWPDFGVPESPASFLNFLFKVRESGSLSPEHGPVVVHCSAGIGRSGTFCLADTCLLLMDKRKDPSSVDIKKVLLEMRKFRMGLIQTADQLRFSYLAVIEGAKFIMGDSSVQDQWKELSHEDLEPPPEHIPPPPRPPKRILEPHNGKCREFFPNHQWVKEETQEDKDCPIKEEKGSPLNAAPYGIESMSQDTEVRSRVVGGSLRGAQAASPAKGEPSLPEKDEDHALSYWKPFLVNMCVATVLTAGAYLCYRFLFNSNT

HSP60/HSP10 = HSP60/HSP10 (Homo sapiens, UniProt P10809); experiment: Inhibition of human HSP60 expressed in Escherichia coli Rosetta 2(DE3)/human HSP10 expressed in Escherichia coli Rosetta 2(DE3) pLysS cells assessed as reduction in HSP60/HSP10-mediated denatured pig heart mitochondrial MDH refolding by measuring MDH enzyme activity using sodium mesoxalate as substrate after 40 to 60 mins by spectrometric analysis
Chain of HSP60/HSP10 (P10809 whole entry): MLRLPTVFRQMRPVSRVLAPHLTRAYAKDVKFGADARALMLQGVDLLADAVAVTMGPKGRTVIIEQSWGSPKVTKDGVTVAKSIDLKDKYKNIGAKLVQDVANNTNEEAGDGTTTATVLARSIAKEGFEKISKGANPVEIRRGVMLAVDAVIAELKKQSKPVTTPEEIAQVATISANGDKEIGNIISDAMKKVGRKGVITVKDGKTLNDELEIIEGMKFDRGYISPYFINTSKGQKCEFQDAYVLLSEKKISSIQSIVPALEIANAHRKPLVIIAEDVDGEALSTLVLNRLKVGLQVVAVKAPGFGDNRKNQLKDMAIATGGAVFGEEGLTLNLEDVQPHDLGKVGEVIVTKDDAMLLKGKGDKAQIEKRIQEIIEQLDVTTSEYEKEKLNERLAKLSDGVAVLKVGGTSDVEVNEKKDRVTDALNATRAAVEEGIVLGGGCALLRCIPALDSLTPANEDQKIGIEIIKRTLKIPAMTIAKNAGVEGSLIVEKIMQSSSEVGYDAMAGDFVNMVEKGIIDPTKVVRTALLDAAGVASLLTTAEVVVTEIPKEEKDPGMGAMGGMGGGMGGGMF
Chain of HSP60/HSP10 (P61604 whole entry, further chain): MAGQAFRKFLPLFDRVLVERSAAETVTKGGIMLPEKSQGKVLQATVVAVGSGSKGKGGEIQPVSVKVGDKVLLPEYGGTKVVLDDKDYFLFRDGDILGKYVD

[2] = Selectivity index, ratio of IC50 for human PTPN1 to IC50 for Mycobacterium tuberculosis PtpB
[3] = biological target: T2, Tyrosine-protein phosphatase non-receptor type 2 (Homo sapiens, UniProt P17706); experiment: Inhibition of human PTPN2 expressed in Escherichia coli Rosetta 2 (DE3) using pNPP as substrate after 45 mins by spectrophotometric method
T2 sequence (P17706 whole entry): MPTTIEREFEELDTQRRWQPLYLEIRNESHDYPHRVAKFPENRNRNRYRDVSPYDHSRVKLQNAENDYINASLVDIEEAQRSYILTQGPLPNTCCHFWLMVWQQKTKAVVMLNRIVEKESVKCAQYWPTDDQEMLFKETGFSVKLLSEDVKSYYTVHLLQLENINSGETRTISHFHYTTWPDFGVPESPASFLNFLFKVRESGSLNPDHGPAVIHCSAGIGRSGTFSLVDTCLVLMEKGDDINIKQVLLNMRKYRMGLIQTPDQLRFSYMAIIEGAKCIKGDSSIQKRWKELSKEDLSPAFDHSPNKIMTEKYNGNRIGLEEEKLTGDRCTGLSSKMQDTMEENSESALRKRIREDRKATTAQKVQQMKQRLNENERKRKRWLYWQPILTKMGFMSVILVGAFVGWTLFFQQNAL

[4] = biological target: T3, Phosphotyrosine protein phosphatase (Mycobacterium tuberculosis, UniProt A0A045ISB3); experiment: Inhibition of Mycobacterium tuberculosis His-tagged PtpB expressed in Escherichia coli Rosetta 2 (DE3) using pNPP as substrate after 30 mins by spectrophotometric method
T3 sequence (A0A045ISB3 whole entry): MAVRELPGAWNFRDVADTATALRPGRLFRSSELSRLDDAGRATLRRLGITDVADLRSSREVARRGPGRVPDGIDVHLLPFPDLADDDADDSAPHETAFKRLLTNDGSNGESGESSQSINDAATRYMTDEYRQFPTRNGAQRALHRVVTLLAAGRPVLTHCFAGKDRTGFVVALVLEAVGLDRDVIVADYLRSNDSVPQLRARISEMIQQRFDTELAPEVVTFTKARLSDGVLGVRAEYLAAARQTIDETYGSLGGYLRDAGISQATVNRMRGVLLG

[5] = test system: Mycobacterium tuberculosis; experiment: Antitubercular activity against Mycobacterium tuberculosis H37Rv after 5 days at 200 uM relative to control; type: functional; details: 120 h
In short: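 M. tuberculosis grown in liquid culture with compound at a fixed 200 μM for 5 days. Growth inhibition expressed as percent of control.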

E. coli GroEL/ES [6] = biological target: T4, E. coli GroEL/ES (Escherichia coli, UniProt P0A6F5); experiment: Inhibition of Escherichia coli GroEL expressed in Escherichia coliDH5alpha/Escherichia coli GroES expressed in Escherichia coli BL21 (DE3) assessed as reduction in GroEL/GroES-mediated denatured pig heart mitochondrial MDH refolding by measuring MDH enzyme activity using sodium mesoxalate as substrate after 20 to 40 mins by spectrometric analysis
T4 sequence (P0A6F5 whole entry, looked up): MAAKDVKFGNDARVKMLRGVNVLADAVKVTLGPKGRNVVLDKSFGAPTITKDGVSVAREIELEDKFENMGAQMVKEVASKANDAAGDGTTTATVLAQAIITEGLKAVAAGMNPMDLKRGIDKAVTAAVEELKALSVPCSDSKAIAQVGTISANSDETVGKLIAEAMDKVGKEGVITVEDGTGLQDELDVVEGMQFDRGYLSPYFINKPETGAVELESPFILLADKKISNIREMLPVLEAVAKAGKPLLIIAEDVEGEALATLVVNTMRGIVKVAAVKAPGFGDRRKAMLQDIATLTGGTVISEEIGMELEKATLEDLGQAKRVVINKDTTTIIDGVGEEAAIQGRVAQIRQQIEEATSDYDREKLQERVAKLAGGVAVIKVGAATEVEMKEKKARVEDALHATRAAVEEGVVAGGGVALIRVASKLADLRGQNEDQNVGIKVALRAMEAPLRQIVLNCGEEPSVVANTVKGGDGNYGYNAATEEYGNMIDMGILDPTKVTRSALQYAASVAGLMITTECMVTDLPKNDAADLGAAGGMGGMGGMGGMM

[7] = test system: Mycobacterium tuberculosis; experiment: Antitubercular activity against Mycobacterium tuberculosis H37Rv after 5 days; type: functional, organism-based; details: 120 h
[8] = biological target: T5, Tyrosine-protein phosphatase non-receptor type 5 (Homo sapiens, UniProt P54829); experiment: Inhibition of human PTPN5 expressed in Escherichia coli Rosetta 2 (DE3) using pNPP as substrate after 45 mins by spectrophotometric method
T5 sequence (P54829 whole entry): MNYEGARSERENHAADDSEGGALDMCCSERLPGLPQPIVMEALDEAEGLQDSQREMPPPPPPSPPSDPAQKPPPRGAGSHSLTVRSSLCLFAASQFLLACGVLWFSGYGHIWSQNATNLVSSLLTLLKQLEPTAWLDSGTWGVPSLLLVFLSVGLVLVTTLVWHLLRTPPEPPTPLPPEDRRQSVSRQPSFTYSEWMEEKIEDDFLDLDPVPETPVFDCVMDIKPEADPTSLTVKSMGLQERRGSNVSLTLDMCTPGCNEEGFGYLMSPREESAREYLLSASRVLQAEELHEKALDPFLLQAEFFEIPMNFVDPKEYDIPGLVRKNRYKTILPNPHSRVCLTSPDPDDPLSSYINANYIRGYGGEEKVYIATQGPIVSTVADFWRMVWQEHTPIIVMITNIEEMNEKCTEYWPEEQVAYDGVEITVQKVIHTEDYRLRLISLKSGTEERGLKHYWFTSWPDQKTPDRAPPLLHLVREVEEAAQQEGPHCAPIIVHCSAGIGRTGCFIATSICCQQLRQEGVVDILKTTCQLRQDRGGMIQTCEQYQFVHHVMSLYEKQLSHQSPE

[9] = Selectivity ratio of IC50 for inhibition of human HSP60 expressed in Escherichia coli Rosetta 2(DE3)/human HSP10 expressed in Rosetta 2(DE3) pLysS cells to IC50 for inhibition of Escherichia coli GroEL expressed in Escherichia coli DH5alpha/Escherichia coli GroES expressed in Escherichia coli BL21 (DE3)
In short: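 Ratio of IC50s from two analogous chaperonin-mediated refolding assays: human HSP60/10 and E. coli GroEL/ES each refold denatured malate dehydrogenase (dMDH). Refolding is followed through the recovered MDH enzymatic activity in a coupled read-out. IC50s come from dose-response testing. GroEL subunits are at 700 nM in the GroEL/ES assay.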

[10] = biological target: T6, Malate dehydrogenase, mitochondrial (Sus scrofa, UniProt P00346); experiment: Inhibition of refolded pig heart mitochondrial MDH preincubated with Escherichia coli GroEL/GroES for 45 mins using sodium mesoxalate as substrate followed by compound addition and measured after 20 to 30 mins by spectrometric analysis
T6 sequence (P00346 whole entry): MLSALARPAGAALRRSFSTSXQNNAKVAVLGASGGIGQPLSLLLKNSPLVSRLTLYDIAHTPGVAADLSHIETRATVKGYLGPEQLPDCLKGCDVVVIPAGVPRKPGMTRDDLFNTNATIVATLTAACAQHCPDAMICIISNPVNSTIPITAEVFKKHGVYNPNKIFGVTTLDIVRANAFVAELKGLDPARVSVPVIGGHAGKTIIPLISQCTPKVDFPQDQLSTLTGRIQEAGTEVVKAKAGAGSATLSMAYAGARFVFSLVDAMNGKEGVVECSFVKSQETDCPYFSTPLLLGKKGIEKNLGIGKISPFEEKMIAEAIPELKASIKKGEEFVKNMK

[11] = Inhibition of refolded rhodanese (unknown origin) preincubated with Escherichia coli GroEL/GroES for 60 mins by measuring rhodanese enzyme activity followed by compound addition by Fe(SCN)3 dye based spectrometric analysis; design: species or system Homo sapiens
E. coli GroEL/ES [12] = biological target: T4, E. coli GroEL/ES; experiment: Inhibition of Escherichia coli GroEL expressed in Escherichia coli DH5alpha/Escherichia coli GroES expressed in Escherichia coli BL21 (DE3) assessed as reduction in GroEL/GroES-mediated denatured rhodanese refolding by measuring rhodanese enzyme activity after 45 mins by Fe(SCN)3 dye based spectrometric analysis
[13] = Cytotoxicity against human THLE3 cells assessed as reduction in cell viability after 48 hrs by Alamar blue assay; type: cell-based
In short: (§1)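 Alamar Blue viability read-out. Human liver (THLE-3) and kidney (HEK 293) cells incubated with compound for 48 h. Tested in dose-response to derive CC50.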

[14] = Cytotoxicity against human HEK293 cells assessed as reduction in cell viability after 48 hrs by Alamar blue assay; type: cell-based; in short: as §1

SMILES	IC50 [1] [µM]	IC50 (HSP60/HSP10) [µM]	Ratio IC50 [2]	IC50 [3] [µM]	IC50 [4] [µM]	inhibition at 200 µM [5] [%]	IC50 (E. coli GroEL/ES [6]) [µM]	EC50 [7] [µM]	IC50 [8] [µM]	Ratio IC50 [9]	IC50 [10] [µM]	IC50 [11] [µM]	IC50 (E. coli GroEL/ES [12]) [µM]	CC50 at 48 h [13] [µM]	CC50 at 48 h [14] [µM]
N#Cc1ccc(S(=O)(=O)Nc2ccc(-c3nc4cc(NS(=O)(=O)c5ccc(C#N)cc5)ccc4o3)cc2)cc1	37	49	2.3	35	12	95	35	43	27	1.4	–	–	–	–	–
NCc1ccc(S(=O)(=O)Nc2ccc3oc(-c4ccc(NS(=O)(=O)c5ccc(Cl)s5)cc4)nc3c2)cc1	42	37	9.5	61	4.4	91	4.6	59	62	8	–	–	–	–	–
O=S(=O)(Nc1ccc2oc(-c3ccc(NS(=O)(=O)c4ccc(Cl)s4)cc3)nc2c1)c1cccs1	13	9.1	2.5	31	5.1	52	4	36	23	2.3	–	–	–	–	–
O=S(=O)(Nc1ccc(-c2nc3cc(NS(=O)(=O)c4cccc(O)c4)ccc3o2)cc1)c1cccc(O)c1	38	17	25	84	1.5	80	0.97	84	47	18	–	–	–	–	–
NCc1ccc(S(=O)(=O)Nc2ccc(-c3nc4cc(NS(=O)(=O)c5ccc(Cl)s5)ccc4o3)cc2)cc1	56	48	6.2	91	9.1	94	–	26	75	37	–	–	–	–	–
O=S(=O)(Nc1ccc(-c2nc3cc(NS(=O)(=O)c4ccc(O)cc4)ccc3o2)cc1)c1ccc(O)cc1	27	14	2.3	75	12	66	0.23	94	35	61	–	–	–	–	–
O=S(=O)(Nc1ccc(-c2nc3cc(NS(=O)(=O)c4cccs4)ccc3o2)cc1)c1cccs1	31	40	2.6	41	12	59	5.5	34	33	7.3	–	–	–	–	–
O=S(=O)(Nc1ccc(-c2nc3cc(NS(=O)(=O)c4ccc(F)cc4)ccc3o2)cc1)c1ccc(F)cc1	27	67	1.3	28	18	48	3.3	66	23	20	–	–	–	–	–
O=S(=O)(Nc1ccc(-c2nc3cc(NS(=O)(=O)c4ccccc4F)ccc3o2)cc1)c1ccccc1F	36	57	1.6	31	16	54	20	45	26	2.9	–	–	–	–	–
O=S(=O)(Nc1ccc(-c2nc3cc(NS(=O)(=O)c4ccccc4)ccc3o2)cc1)c1ccccc1	24	80	1.3	29 to 31	18	76	4	28	23	20	–	–	–	–	–
CS(=O)(=O)Nc1ccc(-c2nc3cc(NS(=O)(=O)c4ccc(Cl)s4)ccc3o2)cc1	52	43	1.4	95	37	74	14	66	52	3.1	–	–	–	–	–
O=S(=O)(Nc1ccc2oc(-c3ccc(NS(=O)(=O)c4cccc5nonc45)cc3)nc2c1)c1ccc(Cl)s1	15	13	2.5	28	5.9	46	9.3	58	24	1.4	–	–	–	–	–
O=S(=O)(Nc1ccc(-c2nc3ccccc3o2)cc1)c1cccc(F)c1	62	71	–	80	91	80	92	185	54	–	> 63	> 100	225	> 100	> 100
O=S(=O)(Nc1ccc(-c2nc3ccccc3o2)cc1)c1cccs1	> 100	63	–	> 100	48	68	> 100	> 200	93	–	> 63	> 100	239	98	> 100
